Experimental data collected from several papers.
Compare with care: the assays were run in different laboratories.
Target: Dual specificity tyrosine-phosphorylation-regulated kinase 1B (DYRK1B, Homo sapiens, UniProt Q9Y463)

SMILES	assay	setting	endpoint	value
Cn1cncc1C1=CN(c2ncnc3[nH]cnc23)CCS1	enzyme activity, inhibitor, radiometric	2 µM	inhibition	95.3%
O=C(O)c1ccc2c(c1)nc(NCCc1cccc(F)c1)c1ncncc12	enzyme activity, inhibitor, radiometric	1 µM	remaining activity	117%
COc1cc2ncnc(Nc3ccc(Oc4ccccc4)c(C)c3C)c2cc1OC	enzyme activity, inhibitor	1 µM	inhibition	1%
O=C1NC(c2ccccn2)Sc2ccccc21 (stereo not drawn)	cell-free assay, competition with immobilised ligand	1 µM	remaining binding	100%
CCCS(=O)(=O)Nc1ccc(F)c(C(=O)c2c[nH]c3ncc(-c4ccc(Cl)cc4)cc23)c1F	enzyme activity, inhibitor	1 µM	inhibition	< 20%
COc1cccc(CCNc2nc3cc(C(=O)O)ccc3c3cnccc23)c1	enzyme activity, inhibitor, radiometric	1 µM	remaining activity	123%
Cc1sc(C(=O)NC2COC2)cc1-n1cc(NC(=O)Nc2c(F)cccc2Cl)cn1	enzyme activity, inhibitor	10 µM	remaining activity	105%
C[C@@H](c1cccc(C#N)c1)n1cc(Cl)cc(C(N)=O)c1=N	cell-free assay, competition with immobilised ligand	1 µM	remaining binding	37%
CS(=O)(=O)Nc1cccc(-c2csc(NC(=O)CSc3nc4nccnc4c(=O)n3CCc3ccccc3)n2)c1	enzyme activity, inhibitor	10 µM	inhibition	0%
Cc1c(C(=O)O)cc(-c2ccc(C3CCNCC3)cc2)c2ccc(-c3ccc(C(F)(F)F)cc3)cc12	cell-free assay, competition with immobilised ligand	1 µM	remaining binding	74%
O=C(O)c1ccc2c(c1)nc(NCc1ccccc1)c1ncncc12	enzyme activity, inhibitor, radiometric	1 µM	remaining activity	124%
O=C(N1CCS(=O)(=O)CC1)N1C[C@H](c2ccc(OC(F)(F)F)cc2)C[C@H](c2nc(C3CC3)no2)C1	cell-free assay, competition with immobilised ligand	1 µM	remaining binding	93%
Cn1cnc(Br)c1C1=CN(c2ncnc3[nH]cnc23)CCS1	enzyme activity, inhibitor, radiometric	2 µM	inhibition	100%
CC(=O)N1CCC(c2ccc(C(=O)NC(=N)N)cc2C(F)(F)F)CC1	cell-free assay, competition with immobilised ligand	1 µM	remaining binding	45%
O=C(O)c1ccc2c(c1)nc(Nc1cccc(F)c1)c1ncncc12	enzyme activity, inhibitor, radiometric	1 µM	remaining activity	30%
